Results published in ChEMBL document CHEMBL2157934, “Pyrrolidinyl phenylurea derivatives as novel CCR3 antagonists” (Bioorg Med Chem Lett, 2012).
The source made the active and inactive calls. No cut-off for these calls is given here.

Key:
[1] = target: T1, C-C chemokine receptor type 3 (Homo sapiens, UniProt P51677); experiment: Antagonist activity at CCR3 receptor; type: functional
T1 sequence (P51677 whole entry): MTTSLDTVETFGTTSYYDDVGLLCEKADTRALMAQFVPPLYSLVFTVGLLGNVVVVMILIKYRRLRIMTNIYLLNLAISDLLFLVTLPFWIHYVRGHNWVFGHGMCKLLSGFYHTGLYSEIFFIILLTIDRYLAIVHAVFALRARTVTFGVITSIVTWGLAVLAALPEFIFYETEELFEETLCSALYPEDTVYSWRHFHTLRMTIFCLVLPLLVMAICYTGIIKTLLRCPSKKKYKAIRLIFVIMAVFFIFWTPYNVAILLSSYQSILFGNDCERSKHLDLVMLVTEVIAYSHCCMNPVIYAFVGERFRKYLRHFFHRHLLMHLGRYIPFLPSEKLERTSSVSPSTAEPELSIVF

[2] = target: C-C chemokine receptor type 5 (Homo sapiens) (UniProt P51681); experiment: Inhibition of CCR5 receptor at 10 uM
[3] = target: T2, C-C chemokine receptor type 3 (Homo sapiens) (UniProt P51677); experiment: (§1) Antagonist activity at CCR3 receptor in human eosinophils assessed as inhibition of CCL11-induced degranulation after 4 hrs by ELISA; type: functional
T2 sequence (whole entry): T1 sequence (P51677 whole entry)
Outline: (§2)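 Eosinophils isolated from peripheral blood of normal human volunteers; wells pre-blocked with 2.5% BSA in PBS, 2 h, 37 °C. 5 × 10^5 cells in RPMI 1640 with 0.5% BSA, with or without 0.6 nM human CCL11 and varying antagonist concentrations, incubated 4 h at 37 °C, 5% CO2. Supernatant EDN quantified by ELISA; IC50 from dose-response.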

[4] = target: T1, C-C chemokine receptor type 3; experiment: as §1; type: functional; outline: as §2
[5] = Oral bioavailability in cynomolgus monkey; type: ADME, organism-based, Macaca fascicularis; conditions: in vivo
[6] = target: T3, C-C chemokine receptor type 1 (Homo sapiens) (UniProt P32246); experiment: Inhibition of CCR1 receptor at 10 uM
T3 sequence (whole entry): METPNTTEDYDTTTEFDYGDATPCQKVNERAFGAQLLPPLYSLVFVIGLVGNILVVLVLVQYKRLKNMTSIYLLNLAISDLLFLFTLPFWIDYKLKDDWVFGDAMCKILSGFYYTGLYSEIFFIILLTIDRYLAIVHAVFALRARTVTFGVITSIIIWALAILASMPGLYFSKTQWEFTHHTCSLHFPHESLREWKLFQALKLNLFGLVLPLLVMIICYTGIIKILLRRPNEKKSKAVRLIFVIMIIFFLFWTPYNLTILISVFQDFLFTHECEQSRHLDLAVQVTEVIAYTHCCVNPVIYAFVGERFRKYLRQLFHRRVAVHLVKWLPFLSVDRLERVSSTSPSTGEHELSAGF

[7] = target: C-C chemokine receptor type 2 (Homo sapiens) (UniProt P41597); experiment: Inhibition of CCR2 receptor at 10 uM
Sequence of C-C chemokine receptor type 2 (Homo sapiens) (P41597 whole entry, looked up): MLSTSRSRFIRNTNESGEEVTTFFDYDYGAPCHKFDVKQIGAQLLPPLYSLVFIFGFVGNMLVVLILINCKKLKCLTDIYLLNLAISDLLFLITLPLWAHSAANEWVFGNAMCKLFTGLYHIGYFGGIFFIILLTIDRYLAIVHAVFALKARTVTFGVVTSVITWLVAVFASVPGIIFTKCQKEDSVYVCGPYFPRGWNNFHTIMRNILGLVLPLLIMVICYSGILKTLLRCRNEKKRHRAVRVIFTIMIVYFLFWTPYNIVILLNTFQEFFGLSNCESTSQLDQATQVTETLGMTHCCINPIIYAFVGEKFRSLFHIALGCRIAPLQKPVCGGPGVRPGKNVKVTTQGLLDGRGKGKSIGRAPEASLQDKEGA

Sequence of C-C chemokine receptor type 5 (Homo sapiens) (P51681 whole entry, looked up): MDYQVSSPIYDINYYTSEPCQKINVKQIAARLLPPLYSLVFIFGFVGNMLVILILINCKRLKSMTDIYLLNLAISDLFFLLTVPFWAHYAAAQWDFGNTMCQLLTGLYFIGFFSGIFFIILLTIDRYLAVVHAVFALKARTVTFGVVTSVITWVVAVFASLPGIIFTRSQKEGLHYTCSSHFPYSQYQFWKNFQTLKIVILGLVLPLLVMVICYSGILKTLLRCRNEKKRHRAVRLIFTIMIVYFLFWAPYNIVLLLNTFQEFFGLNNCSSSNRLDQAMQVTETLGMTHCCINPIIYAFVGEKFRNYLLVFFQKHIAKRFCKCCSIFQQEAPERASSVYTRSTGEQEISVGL

| SMILES | IC50 [1] [nM] | also measured |
| --- | --- | --- |
| O=C(Nc1ccccc1CCO)N[C@@H]1CCN(Cc2ccc3cc(F)ccc3c2)C1 | 12 | – |
| NC(=O)COc1ccccc1NC(=O)N[C@@H]1CCN(Cc2ccc3cc(F)ccc3c2)C1 | 110 | – |
| O=C(NC1CCN(S(=O)(=O)c2ccccc2O)CC1)N1CCCN(Cc2ccc3cc(F)ccc3c2)CC1 | 25 | – |
| O=C(Nc1ccccc1CCCO)N[C@@H]1CCN(Cc2ccc3cc(F)ccc3c2)C1 | 24 | – |
| COCCOc1ccccc1NC(=O)N[C@@H]1CCN(Cc2ccc3cc(F)ccc3c2)C1 | 71 | – |
| O=C(Nc1ccc(OCCO)cc1)N[C@@H]1CCN(Cc2ccc3cc(F)ccc3c2)C1 | 71 | – |
| O=C1OC2(CCN(Cc3ccc4cc(F)ccc4c3)CC2)c2ccccc2N1Cc1ccccc1 | 2000 | – |
| CN(C)C(=O)COc1ccccc1NC(=O)N[C@@H]1CCN(Cc2ccc3cc(F)ccc3c2)C1 | 190 | – |
| O=C(NC1CCN(Cc2ccccc2)CC1)N1CCCN(Cc2ccc3cc(F)ccc3c2)CC1 | 380 | – |

The remaining compounds from weak to strong by IC50 [1], led by results:

| IC50 [1] [nM] | SMILES | also measured |
| --- | --- | --- |
| 600 | O=C1N(CCc2ccccc2)CCC12CCN(Cc1ccc3cc(F)ccc3c1)CC2 | – |
| 110 | O=C(Nc1ccccc1OCCOCCO)N[C@@H]1CCN(Cc2ccc3cc(F)ccc3c2)C1 | – |
| 51 | O=C(Nc1ccccc1OCCCCO)N[C@@H]1CCN(Cc2ccc3cc(F)ccc3c2)C1 | – |
| 50 | O=C(Nc1ccccc1OCCCO)N[C@@H]1CCN(Cc2ccc3cc(F)ccc3c2)C1 | – |
| 50 | O=C(Nc1ccccc1)N[C@@H]1CCN(Cc2ccc3cc(F)ccc3c2)C1 | – |
| 50 | CN(C)CCOc1ccccc1NC(=O)N[C@@H]1CCN(Cc2ccc3cc(F)ccc3c2)C1 | – |
| 44 | COCc1ccccc1NC(=O)N[C@@H]1CCN(Cc2ccc3cc(F)ccc3c2)C1 | – |
| 41 | O=C(NC1CCCCC1)N[C@@H]1CCN(Cc2ccc3cc(F)ccc3c2)C1 | – |
| 28 | O=C(Nc1cccc(OCCO)c1)N[C@@H]1CCN(Cc2ccc3cc(F)ccc3c2)C1 | – |
| 14 | CS(=O)(=O)N1CCC(NC(=O)N[C@@H]2CCN(Cc3ccc4cc(F)ccc4c3)C2)CC1 | – |
| 9.9 | O=C(Nc1ccccc1COCCO)N[C@@H]1CCN(Cc2ccc3cc(F)ccc3c2)C1 | – |
| 2.4 | O=C(NC1CCN(S(=O)(=O)c2ccccc2O)CC1)N[C@@H]1CCN(Cc2ccc3cc(F)ccc3c2)C1 | – |
| 1.7 | O=C(Nc1ccccc1OCCO)N[C@@H]1CCN(Cc2ccc3cc(F)ccc3c2)C1 | inhibition [2]: inactive; inhibition [3]: Dose-dependent effect; IC50 [4]: 0.87 nM; bioavailability [5]: 22%; inhibition [6]: inactive; inhibition [7]: inactive |
